Rows were chosen to be rich in hits. Some 2.3% of all compounds tested hit in one or more screens of this group.
TAAR1 ag – human TAAR1 agonists, primary screen, Fluo-8 calcium fluorescence, CHO RD-HGA16 cells; vehicle wells 0%, saturating PEA agonist 100%; activation, % at 3 µM; 0.99% of 360,000 active; AID 624467, 2012;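 active = activation above the mean activation of all test compounds in the run plus 3 SD, cut at about 38% in these data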
Target sequence (Q96RJ0 whole entry, looked up): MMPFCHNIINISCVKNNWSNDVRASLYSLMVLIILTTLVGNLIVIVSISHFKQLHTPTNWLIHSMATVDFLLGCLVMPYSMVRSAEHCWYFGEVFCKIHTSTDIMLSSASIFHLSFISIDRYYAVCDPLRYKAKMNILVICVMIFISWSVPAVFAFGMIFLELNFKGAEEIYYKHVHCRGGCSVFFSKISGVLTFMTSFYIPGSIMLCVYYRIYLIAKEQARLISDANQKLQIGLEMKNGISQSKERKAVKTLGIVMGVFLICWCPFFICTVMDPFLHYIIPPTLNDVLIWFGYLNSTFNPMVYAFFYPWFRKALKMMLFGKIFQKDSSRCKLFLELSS
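Repeats: no replicates (n 1) | Material: CHO-derived RD-HGA16 cells with stable Gα16 and human TAAR1 | Technique: Kinetic Fluo-8 calcium fluorescence | Schedule: 17-24 h seeding, 75 min 37 °C dye, 30 min RT | Evaluation: % activation from peak over basal fluorescence ratio, DMSO-to-PEA scaled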
OXTR potentiate – human OXTR potentiators, primary screen, fluorescence, CHO-OTR cells, Fluo-8 calcium; Fluo-8 calcium fluorescence, potentiator mode; 0% = oxytocin EC15, 100% = EC100; activation, % at 3 µM; Oxytocin receptor (Homo sapiens), P30559; AID 2445, 2010; 0.061% of 320,000 active;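 active = activation above that plate's cutoff, the mean activation of tested compounds plus 3 SD, cut at about 6.6% in these data, passing the limit was not always enough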;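 note: 100% uses oxytocin at 75 nM as the full agonist control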
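test system = CHO-OTR cells, human receptor | compound = single-point 3.0 µM | schedule = 6 min compound pre-incubation at room temperature, 100 s kinetic read | signal = Fluo-8 no-wash calcium dye fluorescence, excitation 470-495 nm, emission 515-575 nm | repeats = single well per compound, singlicate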
OXTR ag – human OXTR agonists, primary screen, fluorescence, CHO-OTR cells, Fluo-8 calcium. Oxytocin receptor (Homo sapiens), P30559. Fluo-8 calcium fluorescence; normalized: DMSO 0%, oxytocin 100%. activation, % at 3 µM. 0.32% of 320,000 active. AID 2435, 2010;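 active = activation above the mean of all tested compounds plus 3 SD, cutoff set per screening run, cut at about 20% in these data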;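 note: peak over basal fluorescence ratio from a 100 s FLIPR kinetic read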
TAAR1 antag – human TAAR1 antagonists, primary screen, Fluo-8 calcium fluorescence, CHO RD-HGA16 cells; Trace amine-associated receptor 1 (Homo sapiens), Q96RJ0; antagonist; inhibition, % at 3 µM; 1.5% of 360,000 active; AID 624466, 2012;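 active = inhibition above a per-plate cutoff, the mean inhibition of test compounds on that plate plus 3 SD, cut at about 49% in these data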;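 note: 0% = DMSO plus EC80 beta-PEA response and 100% = DMSO alone without agonist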
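Assay system: CHO-derived RD-HGA16 cells stably expressing human TAAR1 plus Gα16. Timing: 140 s kinetic read after compound, 140 s after agonist. Technique: kinetic Fluo-8 calcium fluorescence measurement. Measure: % inhibition of agonist calcium response.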
V1aR counter – agonists of human V1a receptor, primary screen, counter-screen for OXTR agonist project, fluorescence, CHO-V1R cells. Fluo-8 calcium fluorescence, agonist mode; 0% DMSO, 100% 3 nM vasopressin. activation, % at 3 µM. 0.25% of 320,000 active. AID 2797, 2010;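 active = activation above the mean activation of all tested compounds plus 3 SD, per screening run, cut at about 20% in these data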;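 note: signal is peak over basal fluorescence ratio across a 100 second FLIPR read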
Numbers without * were called inactive; . = no result shown; ! = repeats disagree.

SMILES | TAAR1 ag | OXTR potentiate | OXTR ag | TAAR1 antag | V1aR counter
O=C1CC2OCC=C3CN4CCC56c7ccccc7N1C5C2C3CC46O (configuration not stated) | 2 | . | . | -8 | .
CCc1c(-c2ccccc2)nc2ccccc2c1C(=O)N1CCC2(CC1)OCCO2 | 1 | -3 | 0 | -21 | 1
COC(=O)C(O)(c1ccc(NC(=S)NC(=O)c2ccc(Cl)cc2Cl)c(C)c1)C(F)(F)F (configuration not stated) | 34 | -14 | 29* | 72* | 22*
COc1ccccc1OP(=O)(Nc1cccnc1)Oc1ccccc1OC | 15 | -1 | -2 | 60* | 2
O=[N+]([O-])c1cccc(NP(=O)(Oc2ccccc2)Oc2ccccc2)c1 | 3 | -11 | 2 | 58* | 1
COc1ccc(-n2nnnc2C(CCSC)N2CCC(n3c(=O)[nH]c4ccccc43)CC2)cc1 (configuration not stated) | 14 | . | . | 55* | .
Cc1cccc(NP(=O)(Oc2ccccc2F)Oc2ccccc2F)c1 | 4 | -3 | -1 | 53* | 0
Oc1cc(Cl)ccc1Oc1ccc(Cl)cc1Cl | -2 | -9 | -3 | 50* | 0
COC(=O)C(O)(c1ccc(NC(=S)NC(=O)c2ccc(Cl)cc2Cl)cc1)C(F)(F)F (configuration not stated) | 48* | -11 | 19 | 54* | 18
CCCCn1c(=O)c(C(=O)Nc2ccccc2C)c(O)c2ccccc21 | . | -17 | 0 | . | 0
Cc1ccc(-n2c(C)nc3ccccc3c2=O)cc1C | 15 | 2 | -2 | -5 | -1
CC1CN2c3ccc([N+](=O)[O-])cc3CC3(C(=O)N(C)C(=O)N(C)C3=O)C2C(C)O1 (configuration not stated) | 1 | 3 | -1 | -14 | 0
C[C@H]1CCCC(=O)CCC/C=C/c2cc(O)cc(O)c2C(=O)O1 | 12 | -2 | 0 | -22 | 0
c1ccc2c(N3CCNCC3)nsc2c1 | 2 | 0 | 3 | -3 | 2
CCOc1cccc(CNCCc2c(C)[nH]c3ccc(OC(F)(F)F)cc23)c1O | 55* | -10 | 39* | 49* | 29*
CC1=NCCc2c1[nH]c1cc(O)ccc21 | 26 | -12 | 43* | -1 | 30*
NC(Cc1ccc(F)cc1)c1csc(Nc2ccccn2)n1 (configuration not stated) | 40* | . | . | 8 | .
CCCCc1nc(N2CCNCC2)c(C#N)c2c1CSC(C)(C)C2 | 40* | -11 | -1 | 17 | -1
Cc1ccc(C)c(NP(=O)(Oc2ccccc2)Oc2ccccc2)c1 | 8 | -5 | 3 | 80* | 3
CS(=O)(=O)c1ccc(C2=C(CNC(=O)c3cccnc3)[C@H]3CC[C@@H](C2)N3Cc2ccco2)cc1 | 0 | . | . | -11 | .
O=c1[nH]c2ccccc2n1C1CCN(C(CCc2ccccc2)c2nnnn2-c2ccc3c(c2)OCCO3)CC1 (configuration not stated) | 7 | . | . | 55* | .
CC(=O)NC(Cc1ccc(N(CCCl)CCCl)cc1)C(=O)NC(CC(C)C)C(=O)O (configuration not stated) | 8 | -1 | 1 | 8 | 2
CN[C@@H]1C[C@@H](c2ccc(Cl)c(Cl)c2)c2ccccc21 | . | -4 | 28* | . | 16
CCOC(=O)c1c(C=O)c2ccccc2n1Cc1ccccc1F | 5 | -10 | -2 | 2 | 0
COC(=O)C1=C(c2ccc(C(C)=O)cc2)C[C@@H]2CC[C@H]1N2C(=O)NCc1ccc(C(F)(F)F)cc1 | . | -10 | 45* | . | 33*
SMILES | TAAR1 ag | OXTR potentiate | OXTR ag | TAAR1 antag | V1aR counter
COc1cc2c(cc1OC)C13CCN4CC5=CCOC(CC(=O)O)C(C5CC41)C3N2 (configuration not stated) | 0 | . | . | 2 | .
COc1ccc(C(c2nnnn2Cc2ccccc2)N2CCC3(CC2)C(=O)NCN3c2ccccc2)cc1 (configuration not stated) | 3 | . | . | 4 | .
C[C@]12CCC(=O)C=C1C=CC1C2CC[C@@]2(C)C1CC[C@@H]2O (some centres not stated) | 5 | . | . | 1 | .
COc1cccc(C(c2nnnn2Cc2ccccc2)N2CCC3(CC2)C(=O)NCN3c2ccccc2)c1OC (configuration not stated) | 8 | . | . | 54* | .
CN1C(=O)/C(=C/c2cccn2-c2ccc3ccccc3c2)C(=O)NC1=S | 5 | -9 | -1 | 32 | 0
C[C@]12CC[C@H](O)CC1=CCC1C2CC[C@]2(C)C(=O)[C@H](Br)CC12 (some centres not stated) | 12 | -9 | 6 | 59* | 7
NNP(=O)(CC(=O)c1ccccc1)c1ccccc1 (configuration not stated) | 2 | -13 | 0 | -9 | 0
CN1CCN(c2ccc([N+](=O)[O-])c(N)c2)CC1 | 3 | -5 | 0 | 7 | 2
CCOCCCn1c(N)c(C(=O)Nc2sc3c(c2C(=O)OC)CCCC3)c2nc3ccccc3nc21 | 21 | -6 | 0 | 64* | 0
COC(=O)C1=C(c2cccc3c2S(=O)(=O)c2ccccc2-3)C[C@@H]2CC[C@H]1N2C(=O)N1CCc2cc(OC)c(OC)cc2C1 | 17 | -8 | -1 | 51* | -1
C[C@]12C[C@H](O)[C@@H](O)C[C@@H]1CC[C@@H]1[C@@H]2CC[C@]2(C)C(=O)CC[C@@H]12 | 11 | . | . | 51* | .
CSCCC(c1nnnn1-c1ccc2c(c1)OCCO2)N1CCC2(CC1)C(=O)NCN2c1ccccc1 (configuration not stated) | 17 | . | . | 54* | .
CC(=NCCc1ccccc1)c1c(O)n(C)c(=O)n(C)c1=O | 43* | -5 | -1 | -26 | 3
CC(=O)OC1C(=O)OCC23CCC4(C)OC4C2OC2CC(OC(=O)C=CC=CC(=O)OCCC1C)C3(C)C21CO1 (configuration not stated) | 12 | . | . | 65* | .
CCN(CC)CCO | 1 | 0 | 1 | -2 | 0
CCOC(=O)C1(CCCc2ccccc2)CCN(C2CCC2)CC1 | 3 | -11 | 0 | -15 | 2
COC(=O)C1=C(c2cccc(OCc3ccccc3)c2)C[C@@H]2CC[C@H]1N2C(=O)NCCCOC(C)C | 8 | -5 | -2 | -21 | 0
COc1ccc2c3c([nH]c2c1)C(C)=NCC3 | 1 | -5 | 0 | -10 | 1
COc1ccc2[nH]c(C)c(CCNCc3cccnc3)c2c1 | 10 | -4 | 1 | -4 | 2
Nc1cc(C(=O)Nc2ccccc2F)ccc1N1CC2CC(C1)c1cccc(=O)n1C2 (configuration not stated) | 4 | . | . | -15 | .
